Experimental data published in the RNAGym collection of RNA variant scans (doi:10.1126/science.aae0568).
Fewer inactive variants are shown than the library holds.

B1: tRNA (parent)
chain: GUUCCGUUGGCGUAAUGGUAACGCGUCUCCCUCCUAAGGAGAAGACUGCGGGUUCGAGUCCCGUACGGAACG

Variants of: B1
Experiment: yeast fitness relative to wild type (ratio to wild type); higher = fitter; tRNA-Arg(CCU), competitive growth, 37 C, YPD
How it was run: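 A pool of Saccharomyces cerevisiae strains, each with a tRNA-Arg(CCU) gene variant at the native genomic locus, was competed in YPD at 37°C for 24 hours across six parallel replicates. The variants had been chemically synthesised at a 3% per-site mutation rate over 69 sites, and gene amplicons before and after competition were read by 100-nucleotide paired-end sequencing. Darwinian fitness relative to wild type rested on changes in genotype frequencies. Genotypes required ≥ 100 starting reads, and estimates < 0.5 were set to 0.5.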

| Variant | yeast fitness |
| --- | --- |
| GUUCCGUUGGCGUAAUGGUAACGGGUCUCCCUCCUAAGGAGAAGACUGCGGGUUCGAGUCCCCUUCGGAACG [C24G G63C A65U] | 0.596 |
| GUUCCGUUGGCGUAAUGGUAACGGGUCUCCCUCCUAAGGAGAAGACUGCGGGUUCGAGUCCCGUACGCAACG [C24G G68C] | 0.599 |
| GUUCCGUUGGCGUAAUGGUAACGGGUCUCCCUCCUAAGGAGAAGACUGCGGGUUCGAGUCCCGUAGGGAACG [C24G C66G] | 0.691 |
| GUUCCGUUGGCGUAAUGGUAACGGGUCUCCCUCCUAAGGAGAAGACUGCGGGUUCGAGUCCCGUAUGGAACG [C24G C66U] | 0.533 |
| GUUCCGUUGGCGUAAUGGUAACGGGUCUCCCUCCUAAGGAGAAGACUGCGGGUUCAAGUCCCGUACGGAACG [C24G G56A] | 0.618 |
| GUUCCGUUGGCGUAAUGGUAACGGGUCUCCCUCCUAAGCAGAAGGCUGCGGGUAUGAGUCCCGUACGGAACG [C24G G39C A45G U54A C55U] | ≤ 0.5 |
| GUUCCGUUGGCGUAAUGGUAACGGGUCUCCCUCCUAAGGAGAAGACUGCGGGUUGGAGUCCCGUACGGAACG [C24G C55G] | 0.649 |
| GUUCCGUUGGCGUAAUGGUAACGGGUCUCCCUCCUAAGGAGAAGACUGCGGGUUAGAGUCCCGUACGGAACG [C24G C55A] | 0.66 |
| GUUCCGUUGGCGUAAUGGUAACGGGUCUCCCUCCUAACGAGAAGAAUGCGGGCUCGAGUCGCGUACGGAACG [C24G G38C C46A U53C C61G] | ≤ 0.5 |
| GUUCCGUUGGCGUAAUGGUAACGGGUCUCCCUCCUAAGGAGAAGACUGCGGGUUCACGUCCCGUACGGAACG [C24G G56A A57C] | ≤ 0.5 |
| GUUCCGUUGGCGUAAUGGUAACGGAUCUCCCUCCUAAGGAGAAGACUGCGGGUUCGAGUCGCGUACCAAACG [C24G G25A C61G G67C G68A] | 0.676 |
| GUUCCGUUGGCGUAAUGGUAACGGGUCUCCCUCCUAAGGAAAAGACUGCGAGUUCGAGUCCCGUACGGAACG [C24G G41A G51A] | ≤ 0.5 |
| GUUCCGUUGGCGUAAUGGUAACGGGUCUCCCUCCUAAGCAGAAGACUGCGGGUUCGAGUCUCGUAUGGAACG [C24G G39C C61U C66U] | ≤ 0.5 |
| GUUCCGUUGGCGUAAUGGUAACGGGUCUCCCUCCUAAGGAGAAGACUGCGGGUUUGAGUCCCGAACGGAACG [C24G C55U U64A] | 0.674 |
| GUUCCGUUGGCGUAAUGGUAACGGGUCUCCCUCCUAAGGAGAAGACUGCGGGUUCGAGUCCUGUACGGAACG [C24G C62U] | 0.562 |
| GUUCCGUUGGCGUAAUGGUAACGGGUCUCCCUCCUAAGGAGAAGACUGCGGGUUCGAGUCCGGUACGGAACG [C24G C62G] | 0.541 |
| GUUCCGUUGGCGUAAUGGUAACGGGACUCCCUCCUAAGGAGAAGACUGCGGGUUCGAGUCCCGUACGGAACG [C24G U26A] | 0.609 |
| GUUCCGUUGGCGUAAUGGUAACGGAUCUCCGUCCUAAGGAGAAGACUGCGGGUUCGUGUCCCGUACGGAACG [C24G G25A C31G A57U] | 0.532 |
| GUUCCGUUGGCGUAAUGGUAACGGGUCUCCCUCCUAAGGAGAAGACUGUGGGUUCGAGUCACGUACGGAACG [C24G C49U C61A] | ≤ 0.5 |

| Variant | yeast fitness |
| --- | --- |
| GUUCCGUUGGCGUAAUGGUAACGGGUCUCCCUCCUAAGGAGAAGACUGCGGGUUCGAGUCUCGUACGGUACG [C24G C61U A69U] | 0.516 |
| GUUCCGUUGGCGUAAUGGUAACGGGUCUCCCUCCUAAGGAGAAGACUGCGGGUUAGAGUCCCGUUCGGAACG [C24G C55A A65U] | ≤ 0.5 |
| GUUCCGUUGGCGUAAUGGUAACGGCUAUCCCUCCUAAGGAGAAGACUGCGGGUUCGAGACCAGUACGGAACG [C24G G25C C27A U59A C62A] | ≤ 0.5 |
| GUUCCGUUGGCGUAAUGGUAACGGGUCUCCCUCCUAAGCAGAAGACUGCGGGUUCGAGUCUCGUACGGAACG [C24G G39C C61U] | ≤ 0.5 |
| GUUCCGUUGGCGUAAUGGUAACGGGUCUCCCUCCUAAGGAGAAGACUGCGGGUUCGAGUCCCGUACGCACCG [C24G G68C A70C] | 0.578 |
| GUUCCGUUGGCGUAAUGGUAACGGGUCUCCCUCCUAAAGAGAAGACUGCGGGUUCGAGUCCCGUACGGAACG [C24G G38A] | 0.519 |
| GUUCCGUUGGCGUAAUGGUAACGGGACUCCCUCCUAAGGAGAAGCCUGCGGGUUCGAGUCCCGUACGGAACG [C24G U26A A45C] | ≤ 0.5 |
| GUUCCGUUGGCGUAAUGGUAACGGAUCUCCCUCCUAAGGAGAAGACUGCGGGUUCGAGUCCCGUAUGGAACG [C24G G25A C66U] | 0.561 |
| GUUCCGUUGGCGUAAUGGUAACGGGUCUCCCUCCUAAGGAGAACACUGCGGGUUCGACUCCCGUACGUAACG [C24G G44C G58C G68U] | 0.516 |
| GUUCCGUUGGCGUAAUGGUAACGGGUCUCCCUCCUAAGCAGAAGGCUGCGGGUACGAGUCCCGUACGGAACG [C24G G39C A45G U54A] | ≤ 0.5 |
| GUUCCGUUGGCGUAAUGGUAACGGAUCUCCGUCCUAAGGAGAAGACUGCGGGUUCGAGUCCCGCACGGAACG [C24G G25A C31G U64C] | 0.75 |
| GUUCCGUUGGCGUAAUGGUAACGGGUCUCCCUCCUAACGAGAAGACUGCGGGUUCGAGUCCCGUUCGGAACG [C24G G38C A65U] | 0.509 |
| GUUCCGUUGGCGUAAUGGUAACGGCUAUCCCUCCUAAGGCGAAGACUGCGAGUUCGAGUCCCGUACGGAACG [C24G G25C C27A A40C G51A] | ≤ 0.5 |
| GUUCCGUUGGCGUAAUGGUAACGGGUCUCCCUCCUAAGGAGAACACUGCGGGUUCGAGUCCCGUAUGGAACG [C24G G44C C66U] | ≤ 0.5 |
| GUUCCGUUGGCGUAAUGGUAACGGAUCUCCCUCCUAAGGAGAAGACUACGGGUUCGAGUCCCGUACGGAACG [C24G G25A G48A] | 0.697 |
| GUUCCGUUGGCGUAAUGGUAACGGGUCUCCCUCCUAACGAGAAGACUGCCGGUUCGAGUCCCGUACGGAACG [C24G G38C G50C] | ≤ 0.5 |
| GUUCCGUUGGCGUAAUGGUAACGGAUCUCCCUCCUAAGGAGAAGACUGCGGGUUCGAGUCCCGUGCGGAACG [C24G G25A A65G] | 0.609 |
| GUUCCGUUGGCGUAAUGGUAACGGGUCUCCCUCCUAAGGAGAAGACUACGGGUUCGAGUCCCGUACGAAACG [C24G G48A G68A] | ≤ 0.5 |
| GUUCCGUUGGCGUAAUGGUAACGGGUCUCCCUCCUAAGGAGAACACUGCGGGUUCGACUCCCGUACGGAACG [C24G G44C G58C] | 0.547 |
